Test [1] deals with Sodium-dependent dopamine transporter (Homo sapiens, UniProt Q01959). Put plainly: Displacement of [125I]RTI-55 from human DAT expressed in HEK-293 cells.
The species entered for test [2] is Homo sapiens. Briefly: Selectivity ratio of Ki for human DAT to Ki for human NET.
In test [3] the target is Sodium-dependent serotonin transporter (Homo sapiens, UniProt P31645). Put plainly: Displacement of [3H]citalopram from human SERT expressed in HEK293 cells. It counts as cell-based. An outline of the steps:
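Membranes from HEK-293 cells stably expressing hSERT, 30–70 µg protein, with [3H]citalopram. Buffer: 53 mM Tris, 126 mM NaCl, 5.3 mM KCl, pH 7.9. Incubated 2 h at room temperature. Competitor tested at 12 concentrations, 10^-13 to 10^-5 M, in triplicate. Ended by cold-buffer vacuum filtration on 0.3% PEI-soaked GF/B filters. Ki given as geometric mean of ≥3 separate assays.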

Test [4] has as its target Sodium-dependent noradrenaline transporter (Homo sapiens, UniProt P23975). Put plainly: Displacement of [3H]nisoxetine from human NET expressed in HEK293 cells. The format is cell-based. An outline of the steps: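 Membranes from HEK-293 cells stably expressing hNET (grown in DMEM, 10% FBS, Geneticin), 30–70 µg protein per tube, with [3H]nisoxetine. Buffer: 53 mM Tris, 320 mM NaCl, 5.3 mM KCl, pH 7.4 at 4 °C. Incubated 4 h at 4 °C. Competitor tested at 12 concentrations, 10^-13 to 10^-5 M, in triplicate. Filtered on PEI-soaked GF/B filters. Ki given as geometric mean of ≥3 assays.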

For test [5], the species on record is Homo sapiens. Briefly: Selectivity ratio of Ki for human SERT to Ki for human NET.

Sodium-dependent serotonin transporter, sequence (P31645 whole entry): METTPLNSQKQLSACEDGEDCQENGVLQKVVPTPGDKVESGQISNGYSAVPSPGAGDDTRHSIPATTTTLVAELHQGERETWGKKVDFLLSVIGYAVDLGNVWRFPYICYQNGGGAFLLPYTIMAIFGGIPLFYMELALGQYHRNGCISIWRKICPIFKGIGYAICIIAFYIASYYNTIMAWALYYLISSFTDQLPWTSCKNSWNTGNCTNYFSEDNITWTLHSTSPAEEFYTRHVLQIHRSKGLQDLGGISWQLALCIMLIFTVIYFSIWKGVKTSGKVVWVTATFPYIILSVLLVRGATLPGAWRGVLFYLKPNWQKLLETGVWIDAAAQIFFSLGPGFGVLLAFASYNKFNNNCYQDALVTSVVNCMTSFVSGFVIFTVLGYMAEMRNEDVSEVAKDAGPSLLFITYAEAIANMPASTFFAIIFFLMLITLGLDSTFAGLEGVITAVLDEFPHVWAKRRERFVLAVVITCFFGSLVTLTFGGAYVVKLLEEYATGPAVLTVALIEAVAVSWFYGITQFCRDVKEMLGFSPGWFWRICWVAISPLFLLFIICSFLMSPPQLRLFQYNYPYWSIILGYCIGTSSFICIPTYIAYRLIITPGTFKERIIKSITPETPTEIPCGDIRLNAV
Sodium-dependent noradrenaline transporter, sequence (P23975 whole entry): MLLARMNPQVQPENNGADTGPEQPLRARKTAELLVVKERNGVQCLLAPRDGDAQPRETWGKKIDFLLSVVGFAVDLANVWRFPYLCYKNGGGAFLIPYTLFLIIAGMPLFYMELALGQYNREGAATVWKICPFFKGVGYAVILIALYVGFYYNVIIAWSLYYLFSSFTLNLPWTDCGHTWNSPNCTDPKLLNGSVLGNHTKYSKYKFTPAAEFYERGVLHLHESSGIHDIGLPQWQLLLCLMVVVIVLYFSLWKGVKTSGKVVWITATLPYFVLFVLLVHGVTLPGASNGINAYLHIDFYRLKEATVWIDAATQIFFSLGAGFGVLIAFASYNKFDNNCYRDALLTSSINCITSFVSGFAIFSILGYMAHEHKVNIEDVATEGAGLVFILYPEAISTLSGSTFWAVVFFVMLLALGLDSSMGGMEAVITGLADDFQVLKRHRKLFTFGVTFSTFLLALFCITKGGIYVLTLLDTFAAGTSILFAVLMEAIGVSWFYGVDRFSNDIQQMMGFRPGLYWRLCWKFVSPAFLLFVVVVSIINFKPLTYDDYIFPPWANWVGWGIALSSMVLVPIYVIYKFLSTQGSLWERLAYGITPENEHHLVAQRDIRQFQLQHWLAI
Sodium-dependent dopamine transporter, sequence (Q01959 whole entry): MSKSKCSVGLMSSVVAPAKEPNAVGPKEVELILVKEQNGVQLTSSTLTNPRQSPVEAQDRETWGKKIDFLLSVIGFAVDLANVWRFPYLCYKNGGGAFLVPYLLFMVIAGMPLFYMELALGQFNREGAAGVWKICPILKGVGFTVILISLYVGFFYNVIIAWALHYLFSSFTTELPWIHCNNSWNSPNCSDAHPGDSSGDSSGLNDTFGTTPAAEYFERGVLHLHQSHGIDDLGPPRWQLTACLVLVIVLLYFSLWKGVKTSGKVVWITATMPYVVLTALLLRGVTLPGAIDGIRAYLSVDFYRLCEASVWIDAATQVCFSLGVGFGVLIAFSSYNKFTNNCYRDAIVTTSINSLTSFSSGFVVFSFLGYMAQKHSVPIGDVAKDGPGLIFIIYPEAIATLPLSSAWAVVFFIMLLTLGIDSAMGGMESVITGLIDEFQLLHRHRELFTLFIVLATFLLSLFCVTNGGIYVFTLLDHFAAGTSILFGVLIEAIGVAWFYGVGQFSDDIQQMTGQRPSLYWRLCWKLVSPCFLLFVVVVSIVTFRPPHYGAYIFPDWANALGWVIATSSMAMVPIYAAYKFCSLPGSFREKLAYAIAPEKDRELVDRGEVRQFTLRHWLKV

In the case of `FCCCOc1ccccc1S[C@@H](c1ccccc1)[C@@H]1CNCCO1`, the values for the Ki in test [1], in test [3] and in test [4] were over 9000 nM, 121 nM and 1.21 nM, respectively. For the same molecule, the Ratio Ki in the test filed under Homo sapiens [2] was over 7000; in the test listed under Homo sapiens [5] it was 100.
In the case of `COc1ccccc1S[C@@H](c1ccccc1)[C@@H]1CNCCO1`, the figures for the Ki in test [1], in test [3] and in test [4] were over 4000 nM, 9.69 nM and 0.76 nM, respectively. Besides, the Ratio Ki was over 4000 in the test filed under Homo sapiens [2] and 13 in the test filed under Homo sapiens [5].
For the molecule `CSc1ccccc1O[C@@H](c1ccccc1)[C@@H]1CNCCO1`, the Ki in test [1] is over 6000 nM; in test [3], 90.9 nM; in test [4], 2.06 nM. Besides, the Ratio Ki in the test listed under Homo sapiens [2] is over 3000; in the test filed under Homo sapiens [5] it was 44.
Regarding `FCCOc1ccccc1S[C@@H](c1ccccc1)[C@@H]1CNCCO1`, the figures for the Ki in test [1], in test [3] and in test [4] were over 10000 nM, 733 nM and 1 nM, respectively. Besides, the Ratio Ki is over 10000 in the test listed under Homo sapiens [2] and 733 in the test filed under Homo sapiens [5].
Turning to `COC(=O)c1ccccc1O[C@@H](c1ccccc1)[C@@H]1CNCCO1`, the results for the Ki in test [1], in test [3] and in test [4] were over 3000 nM, 614 nM and 1.32 nM, respectively. Moreover, the Ratio Ki was over 2000 in the test listed under Homo sapiens [2] and 465 in the test listed under Homo sapiens [5].
As for `COC(=O)c1ccccc1S[C@@H](c1ccccc1)[C@@H]1CNCCO1`, the Ki in test [1] is over 30000 nM; in test [3], 498 nM; in test [4], 1.35 nM. The figures for the Ratio Ki in the test filed under Homo sapiens [2] and in the test filed under Homo sapiens [5] were over 20000 and 369, respectively.
Consider `COc1ccccc1O[C@@H](c1ccccc1)[C@@H]1CNCCO1`, for which the Ki in test [1] was over 10000 nM; in test [3], 185 nM; in test [4], 0.95 nM. The Ratio Ki in the test listed under Homo sapiens [2] was over 10000; in the test listed under Homo sapiens [5], 195.

The values above are taken from ChEMBL document CHEMBL1142380, “Synthesis, in vitro characterization, and radiolabeling of reboxetine analogs as potential PET radioligands for imaging the norepinephrine transporter” (Bioorg Med Chem, 2008).
